m-calpain inh: inhibitors of pig calpain II. purified calpain II, fluorogenic peptide substrate, 30 min. inhibition, % at 16 µM. 220,000 compounds, 0.37% hits;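 active = inhibition above about 50%, limit read from the data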
Rad51 HR inh: blocks human Rad51 in homologous recombination. hRad51 DNA strand exchange, fluorescence dequenching. inhibition, % at 10 µM. 200,000 compounds, 0.085% hits. AID 1385;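 active = inhibition above 40% at the single screening dose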
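Test system – preformed human Rad51 ssDNA filaments · Reagent – Donor/quencher-labelled 47-bp dsDNA substrate · Incubation – 37 °C 15-min filament assembly, 30-min compound preincubation, 15-min exchange · Signal – FRET fluorescence dequenching, excitation 485 nm, emission 520 nm · Read-out – percent inhibition from fluorescence, normalised to plate control and blank means · Benchmarks – plate control and blank wells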
HMGR II inh: inhibitors of class II HMG-CoA reductase from Enterococcus faecalis. purified E. faecalis HMGR, NADPH absorbance 340 nm kinetic. inhibition, % at 10 µM. 190,000 compounds, 0.41% hits. AID 1066;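 active = inhibition above a set limit, the median over all tested compounds plus 3 SD, cut at about 9.5% in these data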;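 also: enzyme runs in reverse so mevalonate oxidation gives rising NADPH absorbance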
PMI act hi M6P: increases human PMI activity with near-saturating mannose 6-phosphate. P34949. coupled PMI enzyme assay, resazurin fluorescence, 20 min; active compounds read high; 1 = untreated enzyme, 0 = substrate-free blank. activation factor at 20 µM. 190,000 compounds, 0.34% hits. AID 1216;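 active = activation factor of 2 or more at 20 µM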
Target sequence (P34949 whole entry, looked up): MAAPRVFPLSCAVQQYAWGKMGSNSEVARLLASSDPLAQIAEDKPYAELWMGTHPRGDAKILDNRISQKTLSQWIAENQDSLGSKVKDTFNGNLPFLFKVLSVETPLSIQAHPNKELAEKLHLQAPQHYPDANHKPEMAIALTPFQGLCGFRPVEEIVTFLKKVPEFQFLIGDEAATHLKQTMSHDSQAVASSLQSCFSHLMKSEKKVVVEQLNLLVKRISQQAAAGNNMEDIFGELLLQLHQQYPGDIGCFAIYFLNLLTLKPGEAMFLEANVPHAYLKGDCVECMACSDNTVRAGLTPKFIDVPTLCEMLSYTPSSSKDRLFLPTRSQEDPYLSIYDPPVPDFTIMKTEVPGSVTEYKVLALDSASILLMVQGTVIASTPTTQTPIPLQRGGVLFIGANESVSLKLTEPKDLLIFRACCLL
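Test system – human PMI in coupled enzyme assay · Timing – 20 min incubation at room temperature · Detection – Diaphorase-driven resazurin-to-resorufin fluorescence, excitation 544, emission 590 nm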
PMI activator: activators of human phosphomannose isomerase | P34949 | purified human PMI, coupled resazurin fluorescence, 20 min; active compounds read high; 1 = vehicle control, 0 substrate-free wells | activation factor at 20 µM | 190,000 compounds, 0.005% hits;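 active = activation factor of 2 or more at 20 µM, relative to plate controls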
Hits are given with their value; n = inactive; x = no result given. Sampled rows, rich in hits. Any-hit rate of the full collection: about 1.1%.

SMILES | m-calpain inh | Rad51 HR inh | HMGR II inh | PMI act hi M6P | PMI activator
CCN(CC)C(=S)SCC(=O)Nc1ncc2c(n1)CC(C)(C)CC2=O | n | x | x | x | x
Cc1ccc(NC(=O)c2cc(N3C(=O)C4CC=CCC4C3=O)ccc2N2CCCCC2)cc1 (stereo not given) | n | n | n | n | n
COc1ccc(CC(=O)OCc2cc(=O)n3cc(Br)ccc3n2)cc1OC | n | n | 17 | n | n
O=C(CN1CCN(CC(=O)c2ccc(F)cc2)CC1)Nc1ccccc1Cl | n | n | n | 2.2 | n
COc1ccc(NC(=O)Cc2nn(C)c(=O)c3ccccc23)c2ncccc12 | x | x | x | n | n
Nn1c(-c2ccccc2Cl)nnc1-c1ccccc1Cl | n | n | n | 2.2 | n
COc1cc(S(=O)(=O)Nc2ccc(C)cc2)ccc1NC(=O)c1ccncc1 | n | n | n | n | n
Cc1[nH][nH]c(=O)c1C(c1ccc(-c2ccc(Cl)c(C(=O)O)c2)o1)c1c(C)[nH][nH]c1=O | n | x | n | n | n
COc1cc(S(=O)(=O)Nc2ccccc2C)ccc1NC(=O)c1ccncc1 | n | x | 16 | n | n
Cc1cc(=O)oc(C)c1C(=O)Nc1c(C)n(C)n(-c2ccccc2)c1=O | n | n | x | n | n
NC(=S)N/N=C/c1coc2c(ccc3ccccc32)c1=O | 73 | n | n | n | n
Cc1ccc(/C=C(\C#N)C(=O)N2CCCC2)c(C)c1 | n | n | n | n | n
Clc1ncc(CN2CCN(Cc3ccccc3)CC2)s1 | n | n | n | n | n
COc1ccc(NC(=O)CC2C(=O)N(Cc3ccccc3)C(=S)N2CCN2CCOCC2)cc1 (stereo not given) | n | n | 11 | n | n
O=C(O)Cc1cn(Cc2ccc(F)cc2)c2ccccc12 | n | n | n | n | n
CCOC(=O)CNC(=O)CSc1nccn1Cc1ccco1 | n | n | n | n | n
Cc1[nH][nH]c(=O)c1C(c1c(C)[nH][nH]c1=O)c1cn(Cc2ccc(F)cc2)c2ccccc12 | n | n | 53 | n | n
O=C(O)CCN1C(=O)/C(=C\c2cccc(OCC(=O)Nc3ccc(Cl)cc3)c2)SC1=S | n | n | x | x | x
Cc1cc(C)c(S(=O)(=O)Nc2ccc3c(c2)CCC3)c(C)c1 | 51 | n | n | n | n
Cc1cc(C)cc(C(=O)N2CC(=O)Nc3ccccc32)c1 | n | n | n | n | n
O=C(O)c1cccc(N/N=C/c2ccc(F)c(F)c2)c1 | n | n | n | 2.3 | n
Cc1oc2c(c1C(=O)c1ccc(Cl)cc1)C(=O)C(=O)c1ccccc1-2 | 62 | x | n | n | n
CC(C)CCN(C(=O)Nc1ccccc1)C(C)c1cccs1 (stereo not given) | 51 | n | n | n | n
CN(Cc1ccccc1)c1nc(-c2cccc([N+](=O)[O-])c2)nc2ccccc12 | n | n | n | n | n
COc1ccc(C(=O)N/C(=C/c2ccco2)C(=O)NC2CCS(=O)(=O)C2)cc1 (stereo not given) | n | n | n | n | n
SMILES | m-calpain inh | Rad51 HR inh | HMGR II inh | PMI act hi M6P | PMI activator
COc1ccc(N2CC(C(=O)Nc3cc(C)ccn3)CC2=O)cc1 (stereo not given) | n | n | x | x | x
CCOc1cc(/C=N/Nc2ccccc2Cl)ccc1OCC(=O)O | n | n | n | 3.1 | n
CCOc1ccc(CC(=O)OCc2cc(=O)n3cc(Br)ccc3n2)cc1 | n | n | n | n | n
CC1CCCCC1NC(=O)COC(=O)c1c2c(nc3ccccc13)/C(=C/c1ccco1)CC2 (stereo not given) | n | n | n | 2 | n
Cc1ccc(-c2ccc(/C=C3\SC(N4CCOCC4)=NC3=O)o2)cc1 | n | n | 12 | n | n
CCn1c(N)[n+](CC(=O)Nc2ccc(SC(F)F)cc2)c2ccccc21 | n | n | x | x | x
COc1ccc(-c2nnc(SCC(=O)Nc3ccc4c(c3)OCCO4)n2N)cc1OC | n | n | n | n | n
CCOC(=O)/C(C#N)=C1/C(=O)N(Cc2ccccc2)c2ccccc21 | n | n | 15 | n | n
CCN(CC)c1ccc(N=Cc2cc(Br)ccc2O)cc1 | n | n | n | n | n
COC(=O)c1c(C)[nH]c(C(=O)CSc2ncnc3sc(-c4ccccc4)cc23)c1C | n | n | n | n | n
CCOC(=O)/C(C#N)=C1/C=Cc2ccccc2N1CC | n | n | n | n | n
O=C(COC(=O)c1c2c(nc3ccccc13)/C(=C/c1ccco1)CC2)NC1CCCC1 | n | n | n | n | n

Assay outcomes: PubChem, several laboratories
